# From ChEMBL document CHEMBL3758073, “Synthesis and Biochemical Evaluation of 3-Phenoxy-1,4-diarylazetidin-2-ones as Tubulin-Targeting Antitumor Agents” (J Med Chem, 2016)
# Activity calls are given as the source filed them. The calls are words filed in the database; no cut-off is given here.
# Legend:
# MCF7 [1] = experiment: Antiproliferative activity against human MCF7 cells assessed as cell viability pre-incubated for 24 hrs with CO2 followed by compound addition after 72 hrs by MTT assay; type: functional, cell-based
# How it was run: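 MCF-7 grown in Eagle's MEM with 10% FBS, 2 mM L-glutamine, penicillin/streptomycin and 1% non-essential amino acids. Cells seeded at 2.5 x 10⁴ cells/mL, 24 h at 37 °C, then dosed from ethanol stocks over 1 nM–100 µM (vehicle 1% v/v ethanol) for 72 h. MTT at 1 mg/mL final, 2 h in the dark, DMSO solubilisation. Viability set against untreated controls; IC50 is the mean of three experiments in triplicate.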
# MCF7 [2] = experiment: Inhibition of tubulin polymerization in human MCF7 cells assessed as loss of microtubules formation at 100 nM incubated for 16 hrs by FITC-DAPI staining based confocal microscopic analysis; type: functional, cell-based
# How it was run: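 MCF-7 seeded at 1×10^5 cells/ml on chamber glass slides and treated 16 h with paclitaxel (1 μM), test agent (100 nM) or vehicle (1% v/v ethanol). Fixed 20 min in 4% paraformaldehyde, permeabilised in 0.5% Triton X-100, blocked in 5% BSA. Stained with anti-α-tubulin–FITC (DM1A, 1:100, 2 h rt) and Alexa Fluor 488, DAPI counterstain. Imaged by confocal microscopy; three independent occasions.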
# MCF7 [3] = experiment: Binding affinity to beta-Tubulin in human MCF7 cells assessed as inhibition of protein-EBI adduct formation at Cys239 and Cys354 at 10 uM pre-incubated for 2 hrs followed by EBI addition after 1.5 hrs by Western blot analysis; type: cell-based
# How it was run: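 MCF-7 seeded at 5×10^4 cells/well and incubated overnight. Treated 2 h with test agent at 10 μM or with vehicle (0.1% v/v ethanol), then with N,N'-ethylene-bis(iodoacetamide) for a further 1.5 h. Cells washed in ice-cold PBS and lysed in Laemmli buffer. SDS-PAGE, PVDF transfer and β-tubulin immunoblot to detect the faster-migrating β-tubulin–EBI adduct. Three independent experiments.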
# MCF7 [4] = experiment: Cytotoxicity against human MCF7 cells assessed as induction of cell death at 10 uM after 72 hrs by LDH assay; type: cell-based; conditions: mcf7, 72 h
# How it was run: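 Cell death in MCF-7 measured by LDH release. Seeding and dosing as for the MTT assay; after 72 h, lysis solution added to blank wells for 1 h to give 100% death. Supernatant mixed with substrate (INT to formazan) for 30 min at rt in the dark, then stopped and read at 490 nm. Percentage cell death reported at 10 μM; assays in triplicate.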
# Tubulin (Sus scrofa) = Tubulin (Sus scrofa) (UniProt P02554+P02550); experiment: Inhibition of porcine tubulin polymerization assessed as inhibition of tubulin assembly Vmax rate at 10 uM by spectrophotometric analysis; type: protein assay
# Tubulin (Sus scrofa), sequence (P02550 whole entry, looked up): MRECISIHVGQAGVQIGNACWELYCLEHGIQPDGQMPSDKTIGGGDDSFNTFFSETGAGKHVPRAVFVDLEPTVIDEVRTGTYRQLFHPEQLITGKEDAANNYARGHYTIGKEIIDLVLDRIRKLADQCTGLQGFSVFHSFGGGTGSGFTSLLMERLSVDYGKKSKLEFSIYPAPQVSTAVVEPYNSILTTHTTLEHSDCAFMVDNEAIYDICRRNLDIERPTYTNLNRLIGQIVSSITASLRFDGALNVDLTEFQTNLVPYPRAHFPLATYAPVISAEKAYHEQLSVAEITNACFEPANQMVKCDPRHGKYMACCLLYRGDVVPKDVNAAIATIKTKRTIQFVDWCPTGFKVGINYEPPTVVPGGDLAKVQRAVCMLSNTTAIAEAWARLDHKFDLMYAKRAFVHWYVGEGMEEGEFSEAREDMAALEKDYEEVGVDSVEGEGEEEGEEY
# Tubulin (Sus scrofa), sequence (P02554 whole entry, looked up): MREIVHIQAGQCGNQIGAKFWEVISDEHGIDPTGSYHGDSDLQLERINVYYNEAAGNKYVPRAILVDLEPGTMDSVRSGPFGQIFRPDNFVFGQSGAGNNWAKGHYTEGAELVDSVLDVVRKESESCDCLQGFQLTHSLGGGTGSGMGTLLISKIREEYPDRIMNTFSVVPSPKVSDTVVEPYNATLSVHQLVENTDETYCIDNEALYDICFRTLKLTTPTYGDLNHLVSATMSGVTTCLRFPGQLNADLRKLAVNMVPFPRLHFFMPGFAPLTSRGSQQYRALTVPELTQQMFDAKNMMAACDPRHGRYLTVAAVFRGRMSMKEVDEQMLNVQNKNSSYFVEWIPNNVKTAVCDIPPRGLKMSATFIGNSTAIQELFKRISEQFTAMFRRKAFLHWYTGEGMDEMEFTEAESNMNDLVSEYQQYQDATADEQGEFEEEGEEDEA
# How it was run: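 Tubulin polymerisation kit (>97% pure porcine tubulin, OD-based). Tubulin plus GTP at 37 °C with test agent at 10 μM final; 1% v/v ethanol as vehicle. A340 read every 30 s for 60 min at 37 °C. Fold change in Vmax calculated relative to vehicle; mean of three separate experiments.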
# [5] = Antiproliferative activity against human NCI60 cells by SRB assay; type: functional
# How it was run: (§1)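 NCI panel of 56 cell lines (MCF-7 included), run after an initial single-dose 10 μM screen. Five-dose testing used a sulphorhodamine B protein-staining read-out. GI50 (50% growth inhibition) and LC50 (50% lethal concentration) were derived for each line, and a mean GI50 was taken across the panel.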
# MCF7 [6] = experiment: Antiproliferative activity against human MCF7 cells by SRB assay; type: functional; how it was run: as §1
# Tubulin (Homo sapiens) = Tubulin (Homo sapiens) (UniProt P68371+Q9H4B7+P0DPH7+P68366+Q13509+Q71U36+P04350+Q3ZCM7+P07437+P68363+Q9BQE3+Q6PEY2+Q13885+Q9BVA1+Q9BUF5); experiment: Inhibition of tubulin polymerization in human MCF7 cells assessed as induction of microtubules bundles formation at 1 uM incubated for 16 hrs by FITC-DAPI staining based confocal microscopic analysis; type: cell-based
# [7] = Half life of the compound in pH 7.4 after 3 to 24 hrs by HPLC; type: physicochemical
# How it was run: (§2)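 10 mg compound was dissolved in 10 ml mobile phase as stock. 200 µL stock was diluted into 9.8 mL phosphate buffer (pH 4, 7.4 or 9, British Pharmacopeia 2010) and injected immediately. Samples were analysed at t=0, then every 3 h to 24 h, by reverse-phase C8 HPLC: acetonitrile:water 50:50, 1 ml/min, 254 nm detection. Half-life was derived from these runs.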
# [8] = Half life of the compound in pH 4 after 3 to 24 hrs by HPLC; type: physicochemical; how it was run: as §2
# [9] = Half life of the compound in pH 9 after 3 to 24 hrs by HPLC; type: physicochemical; how it was run: as §2
# MCF7 [10] = experiment: Induction of apoptosis in human MCF7 cells assessed as accumulation at sub-G0/G1 level at 100 nM after 72 hrs by propidium iodide staining based flow cytometric analysis (reference value: 4%); type: functional
# [11] = Antitumor activity against human UACC62 cells xenografted in athymic nude mouse assessed as reduction in tumor cell growth at 37.5 mg/kg, ip by hollow fiber assay; type: functional; conditions: UACC-62, ip, read-out: TGI
# [12] = Toxicity in ip dosed athymic nude mouse; type: organism-based; conditions: in vivo
# MCF7 [13] = experiment: Induction of cell cycle arrest in human MCF7 cells assessed as accumulation at G2/M phase at 50 nM after 24 hrs by propidium iodide staining based flow cytometric analysis (reference value: 25%); type: functional
# [14] = Antiproliferative activity against human MDA-MB-321 cells assessed as cell viability after 72 hrs by MTT assay; type: functional, cell-based
# How it was run: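 MDA-MB-231 cells kept in DMEM with 10% FBS, 2 mM L-glutamine and penicillin/streptomycin. Seeded at 2.5 x 10⁴ cells/mL, 24 h at 37 °C, then exposed for 72 h to 1 nM–100 µM from ethanol stocks (1% v/v ethanol vehicle). MTT added at 1 mg/mL final for 2 h in the dark, DMSO solubilisation, absorbance read, viability relative to untreated controls.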
# MCF7 [15] = experiment: Induction of cell cycle arrest in human MCF7 cells assessed as accumulation at G2/M phase at 50 nM after 48 hrs by propidium iodide staining based flow cytometric analysis (reference value: 25%); type: functional
# MCF7 [16] = experiment: Induction of apoptosis in human MCF7 cells assessed as accumulation at sub-G0/G1 level at 50 nM after 72 hrs by propidium iodide staining based flow cytometric analysis (reference value: 4%); type: functional
inhibition (Tubulin (Homo sapiens)),SMILES,IC50 (MCF7 [1]) [µM],inhibition (MCF7 [2]),Activity (MCF7 [3]),Activity (MCF7 [4]) [%],fold change (FC) (Tubulin (Sus scrofa)),GI50 [5] [µM],GI50 (MCF7 [6]) [µM],half-life [7] [h],half-life [8] [h],half-life [9] [h],Activity (MCF7 [10]) [%],inhibition in vivo at 37.5 mg/kg [11] [%],MTD [12] [mg/kg],Activity (MCF7 [13]) [%],IC50 [14] [µM],Activity (MCF7 [15]) [%],Activity (MCF7 [16]) [%]
–,COc1ccc(/C=C\c2cc(OC)c(OC)c(OC)c2)cc1O [COMBRETASTATIN A4],0.0039,Active,Active,5.5,6,–,–,–,–,–,–,–,–,–,–,–,–
–,COc1ccc([C@@H]2[C@H](Oc3ccccc3)C(=O)N2c2cc(OC)c(OC)c(OC)c2)cc1O (relative stereo),0.383,–,–,2.8,1.1,1.45,0.36,–,–,–,–,–,–,–,–,–,–
Active,CC(=O)O[C@H]1C(=O)[C@@]2(C)[C@H]([C@H](OC(=O)c3ccccc3)[C@]3(O)C[C@H](OC(=O)[C@H](O)[C@@H](NC(=O)c4ccccc4)c4ccccc4)C(C)=C1C3(C)C)[C@]1(OC(C)=O)CO[C@@H]1C[C@@H]2O,–,–,–,–,–,–,–,–,–,–,–,–,–,–,–,–,–
–,COc1ccc([C@@H]2[C@@H](Oc3ccccc3)C(=O)N2c2cc(OC)c(OC)c(OC)c2)cc1O (relative stereo),0.038,–,–,29,3.2,–,–,8,12,11,34,–,–,–,–,–,–
–,COc1ccc([C@@H]2[C@@H](Oc3ccccc3)C(=O)N2c2cc(OC)c(OC)c(OC)c2)cc1N (relative stereo),0.013,Active,Active,10.2,1.8,0.0224,< 0.01,> 24,18,18,–,50,100,57,0.015,73,35
